Measurements collected from several papers.
Protocols differ between the studies behind these lines.
Cruzipain: Cruzipain (Trypanosoma cruzi, UniProt P25779)
LNPEP: Leucyl-cystinyl aminopeptidase (LNPEP, Homo sapiens, UniProt Q9UIQ6)
SLCO1B1: Solute carrier organic anion transporter family member 1B1 (SLCO1B1, Homo sapiens, UniProt Q9Y6L6)
MMP13: Collagenase 3 (MMP13, Homo sapiens, UniProt P45452)

Compound	target	assay	test system	conditions	IC50 [nM]
COc1ccc(NC(=O)COC(=O)C(CC(C)C)N2C(=O)C3CC=CCC3C2=O)cc1Cl (centres unmarked)	Cruzipain	enzyme activity, inhibitor, fluorescence			900
O=S(=O)(Nc1cccc(-c2nnn[nH]2)c1)c1scc2ccccc12	LNPEP	enzyme activity, inhibitor, fluorescence			10900
O=C(N[C@@H](Cc1ccccc1)C(=O)c1noc(-c2ccccc2)n1)[C@H](Cc1ccccc1)NC(=O)N1CCOCC1	Papain (Carica papaya, UniProt P00784)	enzyme activity, inhibitor		pH 6.5, with preincubation	200
CC[C@@H](C(=O)Nc1ccc(C(N)=O)c(F)c1)n1cc(OC)c(-c2cc(Cl)ccc2-n2cc(C(F)(F)F)nn2)cc1=O	Coagulation factor XII (F12, Homo sapiens, UniProt P00748)	enzyme activity, inhibitor			> 2000
O=c1ccc2c(OCCCCOc3ccccc3)c3ccoc3c(O)c2o1	Potassium voltage-gated channel subfamily A member 3 (Kcna3, Mus musculus, UniProt P16390)	ion current, inhibitor, patch clamp			159
CCC1CN(C(=O)NCC(F)(F)F)CC1N(C)c1ncnc2[nH]ccc12 (centres unmarked)	Tyrosine-protein kinase JAK1 (JAK1, Homo sapiens, UniProt P23458)	enzyme activity, inhibitor, ADP detection			930
NC(=O)c1ccc[n+]([C@@H]2O[C@H](COP(=O)([O-])OP(=O)(O)OC[C@H]3O[C@@H](n4cnc5c(N)ncnc54)[C@H](O)[C@@H]3O)[C@@H](O)[C@H]2O)c1	Protein mono-ADP-ribosyltransferase PARP8 (Homo sapiens, UniProt Q8N3A8)	enzyme activity, inhibitor			377000
CN(C)CC#Cc1ccc2[nH]c3c(c2c1)-c1nc(N)ncc1CCC3	Dual serine/threonine and tyrosine protein kinase (DSTYK, Homo sapiens, UniProt Q6XUX3)	enzyme activity, inhibitor, radiometric			> 10000
Cc1ncc([N+](=O)[O-])n1CCO	SLCO1B1	transporter uptake, inhibitor, fluorescence	CHO	30 min, pH 7.4	> 100000
c1ccc(/C(=N\Nc2nc3ccccc3s2)c2ccccn2)cc1	E3 ubiquitin-protein ligase Mdm2 (MDM2, Homo sapiens, UniProt Q00987)	protein-protein interaction, inhibitor			13000
Cn1ccc2ccc(S(=O)(=O)Nc3cccc(-c4nnn[nH]4)c3)cc21	LNPEP	enzyme activity, inhibitor, fluorescence			12700
Cn1nc(C(=O)NCc2ccc(C(=O)O)cc2)cc1-c1ccc2[nH]c(-c3ccncc3)cc2c1	MMP13	enzyme activity, inhibitor, FRET			0.92
O=S(=O)(Nc1cccc(-c2nnn[nH]2)c1)c1ccc(Cl)c2nonc12	LNPEP	enzyme activity, inhibitor, fluorescence			400
CCn1ncc2c1-c1cnc(N)c(c1)O[C@H](C)c1cc(F)ccc1-c1nn(C)nc1C2	Insulin receptor (INSR, Homo sapiens, UniProt P06213)	enzyme activity, inhibitor, radiometric			1140
C[N+]1(C)CCC(OC(=O)C(c2ccccc2)c2ccccc2)CC1	Muscarinic acetylcholine receptor M1 (CHRM1, Homo sapiens, UniProt P11229)	ligand displacement, radioligand			5.27
O=S(=O)(Nc1cccc(-c2nnn[nH]2)c1)c1ccc(C(F)(F)F)c(F)c1	LNPEP	enzyme activity, inhibitor, fluorescence			7500
Oc1ccc(/C=C/c2cc(O)cc(O)c2)cc1	SLCO1B1	transporter uptake, inhibitor, fluorescence	CHO	30 min, pH 7.4	11200
CCNC(=O)c1nc(-c2ccc3[nH]c(-c4nc(C)no4)cc3c2)c(C)[nH]1	MMP13	enzyme activity, inhibitor, FRET			11
CC(C)[C@H](CO)Nc1nc(Nc2cccc(Cl)c2)c2ncn(C(C)C)c2n1	Serine/threonine-protein kinase PAK 4 (PAK4, Homo sapiens, UniProt O96013)	enzyme activity, inhibitor		lysate	> 10000
Cc1ncsc1-c1ccc(CNC(=O)[C@@H]2C[C@@H](O)CN2C(=O)[C@@H](NC(=O)C2(F)CC2)C(C)(C)C)c(OCCOCCOCCN2CCN(c3cc(-c4ccccc4O)nnc3N)CC2)c1	Protein polybromo-1, bromodomain (PBRM1, Homo sapiens, UniProt Q86U86)	cell-free assay, TR-FRET			1500
Cn1nc(C(=O)NCc2ccc(C(=O)O)cc2)cc1-c1ccc2[nH]c(-c3ccncn3)cc2c1	MMP13	enzyme activity, inhibitor, FRET			0.81
COc1ccc(Cl)cc1NC(=O)COC(=O)C(CC(C)C)N1C(=O)C2CC=CCC2C1=O (centres unmarked)	Cruzipain	enzyme activity, inhibitor			13000
C[C@]12CC[C@@H]3c4ccc(OS(=O)(=O)O)cc4CC[C@H]3[C@@H]1CCC2=O	SLCO1B1	transporter uptake, inhibitor, fluorescence	CHO	30 min, pH 7.4	60
